Assay results reported in ChEMBL document CHEMBL1148613, “Synthesis and biological evaluation of novel phenylcarbazoles as potential anticancer agents” (J Med Chem, 2006).

How the values were obtained:
CEM/C2 = assay: Cytotoxicity against camptothecin-resistant human leukemic CEMC2 cell line; assay type: functional, cell-based
Method in brief: (§1)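 Human leukemia cells (CEM, or topoisomerase I-deficient CEM/C2) grown at 37 °C, 5% CO2 in RPMI 1640 with 10% FBS, glucose, HEPES, pyruvate and antibiotics. 2 × 10^4 exponentially growing cells seeded with graded drug concentrations, 72 h at 37 °C. Tetrazolium dye (CellTiter 96 aqueous one-solution) added for a further 2 h, absorbance read at 492 nm; IC50 reported.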

[1] = Inhibitory activity against CDK1/Cyclin B from starfish oocytes; parameters: species or system Marthasterias glacialis; conditions: oocyte
Method in brief: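 Starfish oocyte (M phase) CDK1/cyclin B, affinity-purified on p9CKShs1-sepharose. Buffer C (25 mM Mops pH 7.2, β-glycerophosphate, p-nitrophenyl phosphate, EGTA, 15 mM MgCl2, DTT, vanadate, phenyl phosphate), 1 mg/mL histone H1, 15 µM [γ-33P]ATP, 10 min at 30 °C. Read by P81 phosphocellulose binding, washing and scintillation counting; activity as percent of uninhibited control, DMSO controls.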

[2] = molecular target: Cyclin-dependent kinase 5/CDK5 activator 1 (Homo sapiens, UniProt Q00535); assay: Inhibitory activity against CDK5/p25; assay type: protein-complex assay
Cyclin-dependent kinase 5/CDK5 activator 1, sequence (Q00535 whole entry, the tested form may be a part): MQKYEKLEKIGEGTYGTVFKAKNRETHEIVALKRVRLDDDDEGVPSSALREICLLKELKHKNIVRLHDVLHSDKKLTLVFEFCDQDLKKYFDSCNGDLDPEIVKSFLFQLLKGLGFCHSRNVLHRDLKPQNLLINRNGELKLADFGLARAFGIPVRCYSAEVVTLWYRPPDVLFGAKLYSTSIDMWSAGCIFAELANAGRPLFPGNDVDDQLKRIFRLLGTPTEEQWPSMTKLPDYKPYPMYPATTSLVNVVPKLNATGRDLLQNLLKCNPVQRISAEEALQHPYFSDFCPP
Cyclin-dependent kinase 5/CDK5 activator 1, sequence (Q15078 whole entry, further chain, the tested form may be a part): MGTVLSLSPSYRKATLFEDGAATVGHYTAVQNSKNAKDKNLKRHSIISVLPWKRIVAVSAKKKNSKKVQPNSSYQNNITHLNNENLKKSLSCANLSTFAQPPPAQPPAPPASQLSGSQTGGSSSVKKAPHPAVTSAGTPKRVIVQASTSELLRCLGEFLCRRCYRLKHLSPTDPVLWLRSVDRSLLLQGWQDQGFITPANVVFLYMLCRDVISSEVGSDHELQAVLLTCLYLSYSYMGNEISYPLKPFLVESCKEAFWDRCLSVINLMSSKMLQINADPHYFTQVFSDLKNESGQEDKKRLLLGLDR
Method in brief: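 Recombinant mammalian CDK5 and p25, expressed in E. coli as GST fusions, glutathione-agarose purified and mixed in equal amounts. Assayed in buffer C pH 7.2 with 1 mg/mL histone H1 and 15 µM [γ-33P]ATP, 10 min at 30 °C. P81 filter binding and scintillation counting; activity as percent of maximal activity without inhibitor.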

CCRF-CEM = assay: Cytotoxicity against human leukemic CEM cell line; assay type: functional, cell-based; method in brief: as §1
[3] = molecular target: Glycogen synthase kinase-3 (Homo sapiens, UniProt P49840+P49841); assay: Inhibitory activity against GSK3 from porcine brain; parameters: species or system Sus scrofa; conditions: target entry is the homologue from another species
Method in brief: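 GSK-3α/β purified from porcine brain on immobilized axin, diluted 1/100 in BSA/DTT. Buffer A (25 mM Tris-HCl pH 7.5, 10 mM MgCl2, EGTA, DTT, 50 µg/mL heparin), GS-1 peptide substrate (5 µL of 40 µM), 15 µM [γ-33P]ATP, 30 min at 30 °C. P81 phosphocellulose filters washed in dilute phosphoric acid and counted; activity relative to no-inhibitor control.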

IC50 [2]	IC50 [3]	SMILES	IC50 (CEM/C2)	IC50 [1]	IC50 (CCRF-CEM)
> 10 µM		O=C1c2c(c3c4ccccc4[nH]c3c3ccccc23)C(=O)N1C(CO)CO	4.95 µM	> 10 µM	3.71 µM
> 10 µM		O=C1c2c(c3c4cc(O)ccc4[nH]c3c3ccccc23)C(=O)N1C(CO)CO	4.96 µM	> 10 µM	2.84 µM
> 10 µM		CN(C)CCN1C(=O)c2c(c3c4cc(O)ccc4[nH]c3c3ccccc23)C1=O	0.0187 µM	> 10 µM	0.0122 µM
> 10 µM		CN1C(=O)c2c(c3c4cc(O)ccc4[nH]c3c3ccccc23)C1=O	4.17 µM	> 10 µM	1.64 µM

Continued, molecule first:

SMILES	IC50 [2]	IC50 [3]	IC50 (CEM/C2)	IC50 [1]	IC50 (CCRF-CEM)
O=C1OC(=O)c2c1c1ccccc1c1[nH]c3ccc(O)cc3c21	> 10 µM		32.3 µM	> 10 µM	14.7 µM
O=C1c2c(c3c4ccccc4[nH]c3c3ccccc23)C(=O)N1CCc1c[nH]cn1	> 10 µM		2.92 µM	> 10 µM	1.58 µM
O=C1NC(=O)c2c1c1ccccc1c1[nH]c3ccc(O)cc3c21	0.25 µM	0.46 µM	> 25 µM	0.58 µM	> 25 µM
CN1C(=O)c2c(c3c4ccccc4[nH]c3c3ccccc23)C1=O	> 10 µM		> 100 µM	> 10 µM	> 100 µM
CN(C)CCN1C(=O)c2c(c3c4ccccc4[nH]c3c3ccccc23)C1=O	> 10 µM		0.335 µM	> 10 µM	0.11 µM
O=C1OC(=O)c2c1c1ccccc1c1[nH]c3ccccc3c21	> 10 µM		> 50 µM	> 10 µM	> 25 µM
O=C1c2c(c3c4cc(O)ccc4[nH]c3c3ccccc23)C(=O)N1CCc1c[nH]cn1	> 10 µM		1.9 µM	> 10 µM	0.715 µM
O=C1NC(=O)c2c1c1ccccc1c1[nH]c3ccccc3c21	8.5 µM	20 µM	> 100 µM	80 µM	> 100 µM
